The values below come from ChEMBL document CHEMBL2029304, “Synthesis and SAR of tetrahydroisoquinolines as Rev-erbα agonists” (Bioorg Med Chem Lett, 2012).

In series [1] the target is T1, Nuclear receptor subfamily 1 group D member 1 (Homo sapiens) (UniProt P20393).
T1 sequence (whole entry): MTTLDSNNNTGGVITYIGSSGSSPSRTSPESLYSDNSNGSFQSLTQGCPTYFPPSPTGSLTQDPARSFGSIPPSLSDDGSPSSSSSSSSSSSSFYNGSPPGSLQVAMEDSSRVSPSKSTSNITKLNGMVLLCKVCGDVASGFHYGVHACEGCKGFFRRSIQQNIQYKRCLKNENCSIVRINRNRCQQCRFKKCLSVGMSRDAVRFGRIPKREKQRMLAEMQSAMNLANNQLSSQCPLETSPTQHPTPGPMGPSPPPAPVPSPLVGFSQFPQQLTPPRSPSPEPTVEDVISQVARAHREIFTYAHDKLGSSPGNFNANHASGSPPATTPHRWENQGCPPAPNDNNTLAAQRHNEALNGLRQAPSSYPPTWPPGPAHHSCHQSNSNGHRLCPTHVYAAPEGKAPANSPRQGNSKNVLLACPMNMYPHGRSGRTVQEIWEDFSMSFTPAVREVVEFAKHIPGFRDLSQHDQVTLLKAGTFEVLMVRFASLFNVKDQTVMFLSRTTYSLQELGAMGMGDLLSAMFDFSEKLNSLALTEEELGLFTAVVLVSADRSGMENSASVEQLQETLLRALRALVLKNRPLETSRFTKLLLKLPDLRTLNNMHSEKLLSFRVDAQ
Briefly: Agonist activity at Rev-erbalpha assessed as repression of transcription at 10 uM by luciferase-reporter gene assay relative to control. The format is functional. Put shortly:
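Cells co-transfected with a full-length Rev-erbα expression plasmid and a luciferase reporter driven by the Bmal1 promoter. Compounds were screened at 1 μM and 10 μM for repression of Bmal1-driven transcription. The value is the fold change in luciferase signal relative to the DMSO control at 10 μM compound, where 1.0 means no repression.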
On the technique in general: In a reporter assay the amount or activity of a reporter protein is the signal.

Series [2] concerns the target T2, Nuclear receptor subfamily 1 group D member 1 (Homo sapiens, UniProt P20393).
T2 sequence (P20393 whole entry): T1 sequence (whole entry)
Briefly: Agonist activity at Rev-erbalpha assessed as repression of transcription by luciferase-reporter gene assay. The format is functional. Put shortly: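 Cells co-transfected with a full-length Rev-erbα expression plasmid and a luciferase reporter driven by the Bmal1 promoter; repression of Bmal1 transcription read by luciferase. Compounds first tested at 1 μM and 10 μM, value given as fold change versus DMSO control at 10 μM (1.0 = no repression). Active compounds then titrated in an eleven-point dose response to give EC50.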

Series [3] has as its system Rattus norvegicus. The series is described as follows: Oral bioavailability in Sprague-Dawley rat at 2 mg/kg by LC-MS/MS analysis. It counts as ADME, organism-based. The settings on record: in vivo. Put shortly:
(§1)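 Male/female unspecified Sprague-Dawley rats, n = 3; single 1 mg/kg i.v. dose and 2 mg/kg oral gavage dose. Blood sampled at 5, 15, 30 min, 1, 2, 4, 6, 8 h into EDTA tubes, plasma by centrifugation, proteins precipitated with acetonitrile, drug measured by LC-MS/MS. Noncompartmental analysis gave t1/2, clearance, Vd, AUC, Cmax and oral bioavailability.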

The target in series [4] is T2, Nuclear receptor subfamily 1 group D member 1. Briefly: Agonist activity at Rev-erbalpha assessed as NCoR recruitment by FRET assay. It counts as functional.
The subject of series [5] is Rattus norvegicus. Briefly: Volume of distribution in Sprague-Dawley rat at 1 mg/kg, iv and 2 mg/kg, po by LC-MS/MS analysis. It counts as ADME, organism-based. The settings on record: in vivo. The essentials: as §1
Series [6] can be described thus: Half life in Sprague-Dawley rat at 1 mg/kg, iv and 2 mg/kg, po by LC-MS/MS analysis. The format is ADME, organism-based. The settings on record: in vivo. Put shortly:
as §1

Series [7] has as its system Brain. Briefly: Brain penetration in C57Bl6 mouse at 10 mg/kg, ip after 2 hrs by LC-MS/MS analysis. It counts as ADME, organism-based. Also on record: dose 10 mg/kg, route intraperitoneal. The settings on record: in vivo. Put shortly:
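C57Bl6 mice (n = 3), single 10 mg/kg intraperitoneal dose; blood and brain collected at 2 h, plasma frozen at −80°C. Plasma and brain mixed with acetonitrile (1:5 v:v or w:v), brain probe-sonicated, drug measured by LC-MS/MS against plasma or blank-brain-matrix standards; brain penetration as brain/plasma level percentage.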

As a reminder, the EC50 is the concentration that produces a half-maximal response. Take `CC(C)(C)Oc1ccc(OCC2Cc3ccccc3CN2C(=O)c2cccc3ccccc23)cc1` (stereo unspecified): in series [1], the fold change (FC) was found to be 0.5. In series [2], the EC50 was determined as 0.14 µM. Turning to `O=C(c1cccc2ccccc12)N1Cc2ccccc2CC1CNS(=O)(=O)c1ccccc1` (stereo unspecified), the fold change (FC) in series [1] was determined as 0.4.

Turning to `CCOC(=O)C1Cc2ccccc2CN1C(=O)c1ccccc1Cl` (stereo unspecified), the fold change (FC) in series [1] stood at 0.78. `CCOc1ccc(OCC2Cc3ccccc3CN2C(=O)c2cccc3ccccc23)cc1` (stereo unspecified): the fold change (FC) in series [1] turned out to be 0.35. The EC50 in series [2] was 0.097 µM. Turning to `CCOC(=O)C1Cc2ccccc2CN1C(=O)c1cccc(Br)c1` (stereo unspecified), the fold change (FC) in series [1] came out at 0.97. Take `CCOC(=O)C1Cc2ccccc2CN1Cc1cccc2ccccc12` (stereo unspecified): the fold change (FC) in series [1] is 1. Consider `O=C(c1cccc2ccccc12)N1Cc2ccccc2CC1COc1ccc(F)cc1` (stereo unspecified), for which the fold change (FC) in series [1] amounted to 0.43. Moreover, the concentration for a half-maximal effect (EC50) in series [2] was determined as 0.8 µM. As for `CCOC(=O)C1Cc2ccccc2CN1C(=O)Nc1ccccc1` (stereo unspecified), in series [1], the fold change (FC) came to 1.5. Turning to `CCOC(=O)C1Cc2ccccc2CN1C(=O)Nc1cccc2ccccc12` (stereo unspecified), in series [1], the fold change (FC) stood at 1. On to `COc1ccc(OCC2Cc3ccccc3CN2C(=O)c2cccc3ccccc23)cc1` (stereo unspecified), for which the fold change (FC) in series [1] worked out at 0.38. The EC50 in series [2] worked out at 0.12 µM. For the molecule `O=C(NCC1Cc2ccccc2CN1C(=O)c1cccc2ccccc12)OCc1ccccc1` (stereo unspecified), in series [1], the fold change (FC) was 0.53. On the same count and under the same terms, then `CCOC(=O)C1Cc2ccccc2CN1Cc1ccc([N+](=O)[O-])o1` (stereo unspecified), with 0.9. On the same count and under the same terms, the result for `CCOC(=O)C1Cc2ccccc2CN1C(=O)c1cccc2cccnc12` (stereo unspecified) reads 0.64; that for `CCOC(=O)C1Cc2ccccc2CN1Cc1ccc(C(F)(F)F)nc1` (stereo unspecified), 1; that for `NC(=O)C1Cc2ccccc2CN1C(=O)c1cccc2ccccc12` (stereo unspecified), 0.61.

With `CN(C)c1cccc(OCC2Cc3ccccc3CN2C(=O)c2cccc3ccccc23)c1` (stereo unspecified), the fold change (FC) in series [1] came to 0.3. The EC50 in series [2] came out at 0.78 µM. Turning to `CCOC(=O)C1Cc2ccccc2CN1C(=O)Oc1cccc(C(F)(F)F)c1` (stereo unspecified), the fold change (FC) in series [1] was 1. Still for that read-out and setting: then `CC(=O)OCC1Cc2ccccc2CN1C(=O)c1cccc2ccccc12` (stereo unspecified), with 0.65.

As for `O=C(c1cccc2ccccc12)N1Cc2ccccc2CC1COc1ccc(OC(F)(F)F)cc1` (stereo unspecified), in series [1], the fold change (FC) was 0.4. Besides, the EC50 in series [2] was determined as 0.6 µM. As for `COc1cccc(OCC2Cc3ccccc3CN2C(=O)c2cccc3ccccc23)c1` (stereo unspecified), the fold change (FC) in series [1] is 0.45. For the same molecule, the concentration giving a half-maximal response (EC50) in series [2] came to 0.62 µM. Broadly, the half-life is the time in which the quantity being followed falls by half. On to `CC(C)(C)OC(=O)CN(Cc1ccc(Cl)cc1)Cc1ccc([N+](=O)[O-])s1` [GSK-4112], for which, in series [3], the F was determined as 0%. Further, the EC50 in series [4] stood at 0.4 µM; in series [2], 2.3 µM. Also, in series [5], the Vd came to 9.9 L/kg. For the same molecule, the fold change (FC) in series [1] stood at 0.82. In series [6], this molecule had a half-life of 0.4 h. This molecule also returned a Drug uptake in series [7] of 140%.

In the case of `CCOC(=O)C1Cc2ccccc2CN1Cc1ccc([N+](=O)[O-])s1` (stereo unspecified), the fold change (FC) in series [1] was found to be 0.78.

With `CCOC(=O)C1Cc2ccccc2CN1Cc1nc2ccccc2s1` (stereo unspecified), the fold change (FC) in series [1] amounted to 0.95. On to `O=C(c1cccc2ccccc12)N1Cc2ccccc2CC1CO` (stereo unspecified), for which the fold change (FC) in series [1] worked out at 0.71. For the molecule `O=C(c1cccc2ccccc12)N1Cc2ccccc2CC1COc1ccc(-n2cncn2)cc1` (stereo unspecified), the fold change (FC) in series [1] amounted to 0.35. Besides, the concentration giving a half-maximal response (EC50) in series [2] is 0.12 µM. In the same order, the values of `O=C(NCc1ccccc1)C1Cc2ccccc2CN1C(=O)c1cccc2ccccc12` (stereo unspecified) are 0.55 and > 3 µM. With `CCCOc1ccc(OCC2Cc3ccccc3CN2C(=O)c2cccc3ccccc23)cc1` (stereo unspecified), in series [1], the fold change (FC) came to 0.45. Moreover, in series [2], the concentration giving a half-maximal response (EC50) worked out at 0.077 µM.

As for `CCOC(=O)C1Cc2ccccc2CN1C(=O)c1cccc2ccccc12` (stereo unspecified), in series [1], the fold change (FC) stood at 0.41. In addition, in series [2], the EC50 was found to be 2.5 µM. In the same order, the values of `COc1ccccc1OCC1Cc2ccccc2CN1C(=O)c1cccc2ccccc12` (stereo unspecified) are 0.4 and 2 µM. In the same order, the values of `O=C(c1cccc2ccccc12)N1Cc2ccccc2CC1COc1ccccc1` (stereo unspecified) are 0.37 and 0.84 µM. Regarding `O=C(c1cccc2ccccc12)N1Cc2ccccc2CC1COc1cccc2ccccc12` (stereo unspecified), the fold change (FC) in series [1] was 0.41. Moreover, the EC50 in series [2] is 1.2 µM. As to `NCC1Cc2ccccc2CN1C(=O)c1cccc2ccccc12` (stereo unspecified), the fold change (FC) in series [1] was 0.74. `O=C(O)C1Cc2ccccc2CN1C(=O)c1cccc2ccccc12` (stereo unspecified): the fold change (FC) in series [1] is 0.67. For `CCOC(=O)C1Cc2ccccc2CN1C(=O)c1ccccc1` (stereo unspecified), in series [1], the fold change (FC) was 0.97. With `CCOC(=O)C1Cc2ccccc2CN1C(=O)c1cccc2oc(C)cc12` (stereo unspecified), the fold change (FC) in series [1] is 0.51. Further, the 50% effective concentration (EC50) in series [2] is > 3 µM. Regarding `CCOC(=O)C1Cc2ccccc2CN1C(=O)c1ccno1` (stereo unspecified), the fold change (FC) in series [1] is 1.

As for `CCOC(=O)C1Cc2ccccc2CN1C(=O)C1CCCc2ccccc21` (stereo unspecified), the fold change (FC) in series [1] turned out to be 0.73. Still for that read-out and setting: the result for `O=C(Nc1ccccc1)C1Cc2ccccc2CN1C(=O)c1cccc2ccccc12` (stereo unspecified) reads 0.59.

`O=C(c1cccc2ccccc12)N1Cc2ccccc2CC1COc1ccc(-c2ccccc2)cc1` (stereo unspecified): the fold change (FC) in series [1] was 0.4. Besides, in series [2], the EC50 was found to be 0.65 µM. As to `O=C(c1cccc2ccccc12)N1Cc2ccccc2CC1COCc1ccccc1` (stereo unspecified), in series [3], the F is 0%. The molecule further returned a Vd in series [5] of 3.8 L/kg. The fold change (FC) in series [1] is 0.41. This molecule also had a half-life in series [6] of 1.9 h. In addition, the EC50 in series [2] was found to be 0.65 µM.

In series [3], `O=C(c1cccc2ccccc12)N1Cc2ccccc2CC1CNCc1ccccc1` (stereo unspecified) showed an F of 0%. In series [5], this molecule gave a Vd of 3.8 L/kg. Further, in series [1], the fold change (FC) is 0.43. Also, in series [6], the half-life is 1.7 h. In series [2], the EC50 is > 3 µM. Consider `CCOC(=O)C1Cc2ccccc2CN1S(=O)(=O)c1cccc(Br)c1` (stereo unspecified), for which the fold change (FC) in series [1] was 0.75. In the case of `CCOC(=O)C1Cc2ccccc2CN1S(=O)(=O)c1cccc2ccccc12` (stereo unspecified), the fold change (FC) in series [1] came out at 0.5. Besides, the half-maximal effective concentration (EC50) in series [2] is 1.7 µM. `CCOC(=O)C1Cc2ccccc2CN1S(=O)(=O)c1ccc(C)cc1` (stereo unspecified): the fold change (FC) in series [1] was found to be 0.51. Besides, the EC50 in series [2] came out at 1.1 µM. In the same order, the values of `COc1ccc(OCC2Cc3ccccc3CN2C(=O)c2cccc3ccccc23)cc1OC` (stereo unspecified) are 0.55 and 0.33 µM.

Take `CCOC(=O)C1Cc2ccccc2CN1Cc1ccc(C(=O)O)s1` (stereo unspecified): the fold change (FC) in series [1] amounted to 1. On the same count and under the same terms, then `CCOC(=O)C1Cc2ccccc2CN1C(=O)Oc1ccccc1` (stereo unspecified), with 1. On to `CCOC(=O)C1Cc2ccccc2CN1C(=O)c1cccc2c1CCCC2` (stereo unspecified), for which, in series [1], the fold change (FC) worked out at 0.53. The 50% effective concentration (EC50) in series [2] is 2.1 µM. Regarding `CCOC(=O)C1Cc2ccccc2CN1C(=O)Oc1ccc(Cl)cc1` (stereo unspecified), in series [1], the fold change (FC) is 1.3. Still for that read-out and setting: then `CCOC(=O)C1Cc2ccccc2CN1C(=O)C1COc2ccccc2O1` (stereo unspecified), with 0.81. As to `O=C(c1cccc2ccccc12)N1Cc2ccccc2CC1COc1ccc(F)cc1F` (stereo unspecified), the fold change (FC) in series [1] was 0.45. Moreover, the EC50 in series [2] stood at 0.71 µM.
